In brackets after ≈: the same amount, converted by molar mass.
What was measured:
Escherichia coli [1] = assay: Antibacterial activity against Escherichia coli J53 by Etest method; assay type: functional
Klebsiella pneumoniae [2] = assay: Antibacterial activity against Klebsiella pneumoniae 05-560 by Etest method; assay type: functional
Escherichia coli [3] = assay: Antibacterial activity against Escherichia coli TOP10 harboring beta-lactamase NDM-1 by Etest method; assay type: functional
Method in brief: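 Fragments from BamHI, EcoRI or HindIII digests of K. pneumoniae 05-506 DNA were cloned into vector pK18 and electroporated into E. coli TOP10. Transformants were selected on LB agar with X-gal (30 μg/ml), ceftazidime (6 μg/ml) and kanamycin (25 μg/ml). Susceptibility read by Etest.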

Escherichia coli [4] = assay: Antibacterial activity against Escherichia coli TOP10 by Etest method; assay type: functional
Escherichia coli [5] = assay: Antibacterial activity against Escherichia coli J53 harboring beta-lactamase NDM-1 by Etest method; assay type: functional
Method in brief: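 Transconjugant of E. coli J53 recipient, mated with donor on blood agar without selection for 18 h. Selected on MacConkey agar with sodium azide (100 μg/ml) plus ceftazidime (8 μg/ml). Transfer confirmed by indole test and PCR for the MBL gene. Susceptibility read by Etest.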

Escherichia coli [6] = assay: Antibacterial activity against Escherichia coli NF-NDM-1 by Etest method; assay type: functional
Klebsiella pneumoniae [7] = assay: Ratio of Kcat to Km for Klebsiella pneumoniae 05-560 beta-lactamase IMP1
Klebsiella pneumoniae [8] = assay: Activity of Klebsiella pneumoniae 05-560 beta-lactamase IMP1 by spectrophotometry

Row | SMILES | MIC (Escherichia coli [1]) [µg/mL] | MIC (Klebsiella pneumoniae [2]) [µg/mL] | MIC (Escherichia coli [3]) [µg/mL] | MIC (Escherichia coli [4]) [µg/mL] | MIC (Escherichia coli [5]) [µg/mL] | MIC (Escherichia coli [6]) [µg/mL] | kcat/Km (Klebsiella pneumoniae [7]) [M⁻¹ s⁻¹] | Km (Klebsiella pneumoniae [8]) [µM] | kcat (Klebsiella pneumoniae [8]) [s⁻¹]
1 | C[C@@H](O)[C@H]1C(=O)N2C(C(=O)O)=C(S[C@@H]3CN[C@H](C(=O)Nc4cccc(C(=O)O)c4)C3)[C@H](C)[C@H]12 | 0.5 (≈ 1.05 µM) | > 256 | 24 (≈ 50.5 µM) | 0.125 (≈ 0.263 µM) | > 32 | > 32 | – | – | –
2 | CO/N=C(\C(=O)N[C@@H]1C(=O)N2C(C(=O)[O-])=C(C[N+]3(C)CCCC3)CS[C@H]12)c1csc(N)n1 | – | > 256 | 8 (≈ 16.6 µM) | – | 24 (≈ 49.9 µM) | 24 (≈ 49.9 µM) | 660000 | 11 | 7
3 | CC1(C)S[C@@H]2[C@H](NC(=O)Cc3ccccc3)C(=O)N2[C@H]1C(=O)O | – | – | – | – | – | – | 620000 | 520 | 320
4 | CC1(C)S[C@@H]2[C@H](NC(=O)[C@H](N)c3ccccc3)C(=O)N2[C@H]1C(=O)O [AMPICILLIN] | 4 (≈ 11.4 µM) | > 256 | > 256 | 12 (≈ 34.3 µM) | > 256 | > 256 | 4.8e+06 | 200 | 950
5 | C[C@H]1[C@H](NC(=O)/C(=N\OC(C)(C)C(=O)O)c2csc(N)n2)C(=O)N1S(=O)(=O)O [AZTREONAM] | – | > 256 | 0.25 (≈ 0.574 µM) | – | 24 (≈ 55.1 µM) | 24 (≈ 55.1 µM) | < 100 | > 1000 | > 0.01
6 | CO/N=C(\C(=O)N[C@@H]1C(=O)N2C(C(=O)O)=C(COC(C)=O)CS[C@H]12)c1csc(N)n1 [CEFOTAXIME] | 0.064 (≈ 0.141 µM) | > 256 | > 256 | 0.125 (≈ 0.274 µM) | > 256 | > 256 | 350000 | 4 | 1.3
7 | CO[C@@]1(NC(=O)Cc2cccs2)C(=O)N2C(C(=O)O)=C(COC(N)=O)CS[C@@H]21 [CEFOXITIN] | 2 (≈ 4.68 µM) | > 256 | > 256 | 4 (≈ 9.36 µM) | > 256 | > 256 | 2e+06 | – | –
8 | CC(C)(O/N=C(\C(=O)N[C@@H]1C(=O)N2C(C(=O)[O-])=C(C[n+]3ccccc3)CS[C@H]12)c1csc(N)n1)C(=O)O [CEFTAZIDIME] | 0.125 (≈ 0.229 µM) | > 256 | > 256 | 1 (≈ 1.83 µM) | > 256 | > 256 | 180000 | 44 | 8
